# The source made the active and inactive calls.
# What was measured:
# SW-620 [1] = assay: Antitumor activity against human SW620 cells xenografted in nude athymic rat assessed as increase in cleaved caspase-3 at 25 mg/kg/day, iv for 4 consecutive days and measured on 9 day by H&E staining based immunohistochemistry analysis; assay type: functional, organism-based
# In short: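 Nude rats bearing SW620 tumors received i.v. AZD1152 at 25 mg/kg/d or vehicle on days 1-4 (n = 3 per time point). Tumor sections were immunostained for cleaved caspase-3 (HRP polymer). The percentage area of brown staining per field was quantified by color-threshold image analysis over six fields per section at ×20.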
# SW-620 [2] = assay: Antitumor activity against human SW620 cells xenografted in nude athymic rat assessed as high degree of pleomorphism at 25 mg/kg/day, iv for 4 consecutive days and measured on 5 day by H&E staining based immunohistochemistry analysis; assay type: functional, organism-based
# In short: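 Nude rats bearing SW620 tumors were dosed i.v. with AZD1152 at 25 mg/kg/d or with vehicle on days 1-4. Subgroups (n = 3) were killed at set days. Tumor and bone marrow sections were H&E-stained and examined histologically.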
# A549 [3] = assay: Antitumor activity against human A549 cells xenografted in immunodeficient Swiss athymic mouse assessed as inhibition of tumor volume at 25 mg/kg/day, sc for 48 hrs on days 13 to 15 and measured on day 29 relative to control; assay type: functional; details: A549, 408 h, time 17 day
# In short: (§1)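 Male Swiss athymic nude mice, 8-12 wk; tumor cells (1×10^6-1×10^7, 50:50 Matrigel) implanted s.c. on flank. Randomized (n = 8-11) at 0.2-0.5 cm3. AZD1152 in Tris buffer pH 9, or vehicle (0.3 mol/L Tris), by 48-h s.c. osmotic mini-pump infusion (two 24-h pumps in sequence). Caliper volumes up to 3×/week; growth inhibition from change in control vs treated volume; one-tailed t test.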
# SW-620 [4] = assay: Antitumor activity against human SW620 cells xenografted in Swiss nude mouse assessed as inhibition in PhH3 level at 0.5 mg/kg/day, sc measured over 48 hrs by flow cytometry analysis relative to control; assay type: functional
# In short: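 Male nude mice with palpable s.c. SW620 tumors (n = 4/group) received AZD1152 (0.5-150 mg/kg/d) or vehicle by constant 48-h s.c. mini-pump infusion. Tumors were then excised, fixed and disaggregated. Flow cytometry with propidium iodide gave DNA content (2N, 4N, >4N), and rabbit anti-PhH3 with fluorescein anti-rabbit IgG gave PhH3-positive cells (%).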
# A549 [5] = assay: Antitumor activity against human A549 cells xenografted in immunodeficient Swiss athymic mouse assessed as inhibition of tumor volume at 150 mg/kg/day, sc for 48 hrs on days 13 to 15 and measured on day 29 relative to control; assay type: functional; details: A549, 408 h, time 17 day; in short: as §1
compound,measurement,setting,value
CCN(CCCOc1ccc2c(Nc3cc(CC(=O)Nc4cccc(F)c4)[nH]n3)ncnc2c1)CCOP(=O)(O)O [BARASERTIB],Activity,SW-620 [1],Active
same,Activity,SW-620 [2],Active
same,inhibition in vivo at 25 mg/kg/day,A549 [3],36%
same,inhibition in vivo at 0.5 mg/kg/day,SW-620 [4],52%
same,inhibition in vivo at 150 mg/kg/day,A549 [5],69%

# From ChEMBL document CHEMBL5715941, “AZD1152, a selective inhibitor of Aurora B kinase, inhibits human tumor xenograft growth by inducing apoptosis” (Clin Cancer Res, 2007)
